From ChEMBL document CHEMBL1145811, “Synthesis and antibacterial activity of a novel series of acylides: 3-O-(3-pyridyl)acetylerythromycin A derivatives” (J Med Chem, 2003)
≈ marks a conversion by molar mass, not a printed value.

Experiments:
Format in all cases: functional
[1] = test system: Haemophilus influenzae; assay: In vitro minimum inhibitory concentration for antibacterial activity against Haemophilus influenzae ATCC 33533 (ampicillin-resistant strain that produces beta-lactamase)
Method in brief: (§1)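 Agar dilution MIC determined by the Japan Society of Chemotherapy standard method for aerobic bacteria.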

[2] = test system: Haemophilus influenzae; assay: In vitro minimum inhibitory concentration for antibacterial activity against Haemophilus influenzae ATCC 43095 (ampicillin-susceptible strain that does not produce beta-lactamase); method in brief: as §1
[3] = test system: Staphylococcus aureus; assay: In vitro minimum inhibitory concentration for antibacterial activity against erythromycin-susceptible strain Staphylococcus aureus […]
Method in brief: (§2)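 MIC by agar dilution following the Japan Society of Chemotherapy standard method for aerobic bacteria. S. aureus 209P-JC and S. pneumoniae IID553 are erythromycin-susceptible strains.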

[4] = test system: Staphylococcus aureus; assay: In vitro minimum inhibitory concentration for antibacterial activity against Staphylococcus aureus B1 (inducibly MLSb-resistant strain encoded by the erm(C) gene); method in brief: as §1
[5] = test system: Streptococcus pneumoniae; assay: In vitro minimum inhibitory concentration for antibacterial activity against erythromycin-susceptible strain Streptococcus pneumoniae IID553; method in brief: as §2
[6] = test system: Streptococcus pneumoniae; assay: In vitro minimum inhibitory concentration for antibacterial activity against Streptococcus pneumoniae 210 (efflux-resistant strain encoded by the mef(A) gene); method in brief: as §1
[7] = test system: Streptococcus pneumoniae; assay: In vitro minimum inhibitory concentration for antibacterial activity against Streptococcus pneumoniae 211 (MLSb-resistant strain encoded by the erm(B) gene); method in brief: as §1
[8] = test system: Staphylococcus aureus; assay: In vitro minimum inhibitory concentration for antibacterial activity against Staphylococcus aureus SR138 (constitutively MLSb-resistant strain encoded by the erm(A) gene); method in brief: as §1

| Structure (SMILES) | MIC [1] [µg/mL] | MIC [2] [µg/mL] | MIC [3] [µg/mL] | MIC [4] [µg/mL] | MIC [5] [µg/mL] | MIC [6] [µg/mL] | MIC [7] [µg/mL] | MIC [8] [µg/mL] |
| --- | --- | --- | --- | --- | --- | --- | --- | --- |
| CC[C@H]1OC(=O)[C@H](C)[C@@H](OC(=O)Cc2cccnc2)[C@H](C)[C@@H](OC2O[C@H](C)C[C@H](N(C)C)[C@H]2O)[C@@](C)(OC)C[C@@H](C)C2=NCCN3C(=O)O[C@@]1(C)[C@H]3[C@H]2C (some centres not stated) | 3.13 (≈ 4.12 µM) | 6.25 (≈ 8.24 µM) | 0.2 (≈ 0.264 µM) | 0.39 (≈ 0.514 µM) | 0.05 (≈ 0.0659 µM) | 0.2 (≈ 0.264 µM) | > 100 | > 100 |
| CC[C@H]1OC(=O)[C@H](C)[C@@H](OC(=O)Cc2ccncc2)[C@H](C)[C@@H](OC2O[C@H](C)C[C@H](N(C)C)[C@H]2O)[C@@]2(C)C[C@@H](C)[C@H](OC(=O)O2)[C@H](C)[C@H]2OC(=O)O[C@@]21C (some centres not stated) | 6.25 (≈ 8.35 µM) | 12.5 (≈ 16.7 µM) | 0.2 (≈ 0.267 µM) | 0.39 (≈ 0.521 µM) | 0.05 (≈ 0.0668 µM) | 0.2 (≈ 0.267 µM) | > 100 | > 100 |
| CC[C@H]1OC(=O)[C@H](C)[C@@H](OC(=O)Cc2cccnc2)[C@H](C)[C@@H](OC2O[C@H](C)C[C@H](N(C)C)[C@H]2O)[C@@](C)(O)C[C@@H](C)[C@H](O)[C@H](C)[C@H]2OC(=O)O[C@@]21C (some centres not stated) | 6.25 (≈ 8.65 µM) | 3.13 (≈ 4.33 µM) | 0.78 (≈ 1.08 µM) | 0.78 (≈ 1.08 µM) | 0.1 (≈ 0.138 µM) | 0.2 (≈ 0.277 µM) | > 100 | > 100 |
| CC[C@H]1OC(=O)[C@H](C)[C@@H](OC(=O)c2cccc(OC)c2)[C@H](C)[C@@H](OC2O[C@H](C)C[C@H](N(C)C)[C@H]2O)[C@@](C)(OC)C[C@@H](C)C(=O)[C@H](C)[C@@H](O)[C@]1(C)O (some centres not stated) | 100 (≈ 138 µM) | > 100 | 25 (≈ 34.5 µM) | 50 (≈ 69.1 µM) | 1.56 (≈ 2.15 µM) | 1.56 (≈ 2.15 µM) | > 100 | > 100 |
| CC[C@H]1OC(=O)[C@H](C)[C@@H](OC(=O)Cc2ccncc2)[C@H](C)[C@@H](OC2O[C@H](C)C[C@H](N(C)C)[C@H]2O)[C@@](C)(OC)C[C@@H](C)C(=O)[C@H](C)[C@@H](O)[C@]1(C)O (some centres not stated) | 50 (≈ 70.5 µM) | 50 (≈ 70.5 µM) | 0.78 (≈ 1.1 µM) | 1.56 (≈ 2.2 µM) | 0.39 (≈ 0.55 µM) | 0.39 (≈ 0.55 µM) | > 100 | > 100 |
| CC[C@H]1OC(=O)[C@H](C)[C@@H](OC(=O)Cc2cccnc2)[C@H](C)[C@@H](OC2O[C@H](C)C[C@H](N(C)C)[C@H]2O)[C@@](C)(O)C[C@@H](C)/C(=N\O)[C@H](C)[C@@H](O)[C@]1(C)O (some centres not stated) | 12.5 (≈ 17.6 µM) | 12.5 (≈ 17.6 µM) | 1.56 (≈ 2.2 µM) | 1.56 (≈ 2.2 µM) | 0.39 (≈ 0.549 µM) | 0.78 (≈ 1.1 µM) | > 100 | > 100 |
| CC[C@H]1OC(=O)[C@H](C)[C@@H](OC(=O)Cc2ccccc2OC)[C@H](C)[C@@H](OC2O[C@H](C)C[C@H](N(C)C)[C@H]2O)[C@@](C)(OC)C[C@@H](C)C(=O)[C@H](C)[C@@H](O)[C@]1(C)O (some centres not stated) | 100 (≈ 136 µM) | > 100 | 3.13 (≈ 4.24 µM) | 12.5 (≈ 16.9 µM) | 1.56 (≈ 2.11 µM) | 1.56 (≈ 2.11 µM) | > 100 | > 100 |
| CC[C@H]1OC(=O)[C@H](C)[C@@H](OC(=O)Cc2cccnc2)[C@H](C)[C@@H](OC2O[C@H](C)C[C@H](N(C)C)[C@H]2O)[C@@](C)(O)C[C@@H](C)[C@@H]2OC(=O)O[C@H]([C@H]2C)[C@]1(C)O (some centres not stated) | 6.25 (≈ 8.65 µM) | 12.5 (≈ 17.3 µM) | 0.78 (≈ 1.08 µM) | 1.56 (≈ 2.16 µM) | 0.1 (≈ 0.138 µM) | 0.39 (≈ 0.54 µM) | > 100 | > 100 |
| CC[C@H]1OC(=O)[C@H](C)[C@@H](OC(=O)Cc2cccnc2)[C@H](C)[C@@H](OC2O[C@H](C)C[C@H](N(C)C)[C@H]2O)[C@@](C)(O)C[C@@H](C)C(=O)[C@H](C)[C@@H](O)[C@]1(C)O (some centres not stated) | 12.5 (≈ 18 µM) | 12.5 (≈ 18 µM) | 1.56 (≈ 2.25 µM) | 6.25 (≈ 8.99 µM) | 0.2 (≈ 0.288 µM) | 0.78 (≈ 1.12 µM) | > 100 | > 100 |
| CC[C@H]1OC(=O)[C@H](C)[C@@H](OC(=O)Cc2ccccc2[N+](=O)[O-])[C@H](C)[C@@H](OC2O[C@H](C)C[C@H](N(C)C)[C@H]2O)[C@@](C)(OC)C[C@@H](C)C(=O)[C@H](C)[C@@H](O)[C@]1(C)O (some centres not stated) | 50 (≈ 66.4 µM) | 50 (≈ 66.4 µM) | 0.39 (≈ 0.518 µM) | 0.78 (≈ 1.04 µM) | 0.2 (≈ 0.266 µM) | 0.2 (≈ 0.266 µM) | > 100 | > 100 |
| CC[C@H]1OC(=O)[C@H](C)[C@@H](OC(=O)Cc2cccc(OC)c2)[C@H](C)[C@@H](OC2O[C@H](C)C[C@H](N(C)C)[C@H]2O)[C@@](C)(OC)C[C@@H](C)C(=O)[C@H](C)[C@@H](O)[C@]1(C)O (some centres not stated) | 25 (≈ 33.9 µM) | 50 (≈ 67.8 µM) | 1.56 (≈ 2.11 µM) | 3.13 (≈ 4.24 µM) | 0.39 (≈ 0.529 µM) | 0.39 (≈ 0.529 µM) | > 100 | > 100 |
| CC[C@H]1OC(=O)[C@H](C)[C@@H](O)[C@H](C)[C@@H](OC2O[C@H](C)C[C@H](N(C)C)[C@H]2O)[C@@]2(C)C[C@@H](C)[C@H](OC(=O)O2)[C@H](C)[C@H]2OC(=O)O[C@@]21C (some centres not stated) | 100 (≈ 159 µM) | 50 (≈ 79.4 µM) | 12.5 (≈ 19.8 µM) | > 100 | 0.78 (≈ 1.24 µM) | 1.56 (≈ 2.48 µM) | > 100 | > 100 |
| CC[C@H]1OC(=O)[C@H](C)[C@@H](OC(=O)Cc2cccnc2)[C@H](C)[C@@H](OC2O[C@H](C)C[C@H](N(C)C)[C@H]2O)[C@@](C)(OC)C[C@@H](C)/C(=N\O)[C@H](C)[C@@H](O)[C@]1(C)O (some centres not stated) | 12.5 (≈ 17.3 µM) | 12.5 (≈ 17.3 µM) | 0.78 (≈ 1.08 µM) | 1.56 (≈ 2.15 µM) | 0.2 (≈ 0.276 µM) | 0.39 (≈ 0.539 µM) | > 100 | > 100 |
| CC[C@H]1OC(=O)[C@H](C)[C@@H](OC(=O)Cc2ccccc2)[C@H](C)[C@@H](O[C@@H]2O[C@H](C)C[C@H](N(C)C)[C@H]2O)[C@@](C)(OC)C[C@@H](C)C(=O)[C@H](C)[C@@H](O)[C@]1(C)O | 100 (≈ 141 µM) | 100 (≈ 141 µM) | 1.56 (≈ 2.2 µM) | 6.25 (≈ 8.83 µM) | 0.78 (≈ 1.1 µM) | 0.78 (≈ 1.1 µM) | > 100 | > 100 |
